PLCg1 inh: PLC-gamma1 enzyme inhibitors, primary screen, biochemical, fluorescence, purified enzyme; fluorogenic substrate; inhibition, % at 12.2 µM; 1-phosphatidylinositol 4,5-bisphosphate phosphodiesterase gamma-1 (Homo sapiens), P19174; 370,000 compounds, 0.84% hits; AID 720700, 2013; in the data active means inhibition above about 9.5%
ARFGAP1 inh: inhibitors of rat ARFGAP1 GAP activity, primary screen, biochemical, fluorescence polarization, GDP tracer; Arfgap1-stimulated ARF1 GTP hydrolysis, GDP FP detection; inhibition, % at 16.5 µM; AID 651572, 2012; 360,000 compounds, 0.26% hits; ADP-ribosylation factor GTPase-activating protein 1 (Rattus norvegicus), Q62848;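 active means inhibition above a per-plate limit, mean inhibition of low control wells plus 3 SD, cut at about 25% in these data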;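 further: 0% = DMSO wells with enzyme and 100% = wells lacking Arfgap1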
Target sequence (Q62848 1-136 limits assumed): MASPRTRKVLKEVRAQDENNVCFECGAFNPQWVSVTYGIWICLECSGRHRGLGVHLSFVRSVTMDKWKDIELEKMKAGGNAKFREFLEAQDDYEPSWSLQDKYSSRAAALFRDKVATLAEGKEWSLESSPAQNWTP
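System: truncated rat Arfgap1 GAP domain / Medium: HEPES-based buffer, pH 7.5 / Also added: N-terminally truncated human ARF1-GTP substrate / Incubation: enzyme reaction 120 min at 25 °C after 20 min preincubation / Measured by: FP of antibody-bound GDP Alexa 633 tracer, ex 620/em 688 nm / Replicates: singlicate, each compound tested once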
HGIII-sPLA2 inh: human group III sPLA2 inhibitors, primary screen, biochemical, QFRET, BODIPY PC-A2 liposome substrate. 370,000 compounds, 0.56% hits. QFRET BODIPY PC-A2 liposome hydrolysis, fluorescence. Group 3 secretory phospholipase A2 (Homo sapiens), Q9NZ20. inhibition, % at 12.2 µM;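 active means inhibition above mean plus 3 SD of compounds lying within the high and low control bounds, cut at about 19% in these data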;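 further: 0% = median of test compound wells and 100% = no enzyme DMSO wells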
Target sequence (Q9NZ20 whole entry, looked up): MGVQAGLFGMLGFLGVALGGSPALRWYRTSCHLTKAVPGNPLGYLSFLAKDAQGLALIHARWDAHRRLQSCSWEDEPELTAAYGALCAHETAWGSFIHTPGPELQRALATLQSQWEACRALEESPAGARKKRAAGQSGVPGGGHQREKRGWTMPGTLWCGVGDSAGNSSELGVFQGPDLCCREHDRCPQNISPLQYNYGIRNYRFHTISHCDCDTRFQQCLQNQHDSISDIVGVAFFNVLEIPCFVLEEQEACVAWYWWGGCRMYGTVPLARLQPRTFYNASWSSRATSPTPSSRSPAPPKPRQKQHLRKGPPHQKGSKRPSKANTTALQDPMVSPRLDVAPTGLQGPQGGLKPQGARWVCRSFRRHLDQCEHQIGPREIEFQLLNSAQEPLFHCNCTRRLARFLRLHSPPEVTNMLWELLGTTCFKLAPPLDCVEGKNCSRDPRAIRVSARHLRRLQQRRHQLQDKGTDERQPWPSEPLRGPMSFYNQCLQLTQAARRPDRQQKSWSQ
PLC-beta3 inh: human PLC-beta3 inhibitors, primary screen, biochemical, fluorescence; 370,000 compounds, 0.18% hits; Purified PLC-beta3, fluorogenic substrate; inhibition, % at 12.2 µM; 1-phosphatidylinositol 4,5-bisphosphate phosphodiesterase beta-3 (Homo sapiens), Q01970; in the data active means inhibition above about 11%;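 further: 0% = median of compound wells on plate and 100% = full blocker control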
ASAP1 GAP inh: inhibitors of human ASAP1 ArfGAP activity, primary screen, biochemical, fluorescence polarization | Arf-GAP with SH3 domain, ANK repeat and PH domain-containing protein 1 (Homo sapiens), … | inhibition, % at 16.5 µM | AID 624377, 2012 | 360,000 compounds, 0.19% hits | ASAP1-stimulated ARF1 GTP hydrolysis, GDP FP detection; in the data active means inhibition above about 25%;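 further: 0% = vehicle with enzyme and substrate and 100% = no enzyme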
sPLA2 confirm: human group III sPLA2 inhibitors, confirmation, biochemical, QFRET, triplicate; shares compounds with HGIII-sPLA2 inh; recombinant hGIII-sPLA2, BODIPY PC-A2 QFRET fluorescence; inhibition, % at 12.2 µM; 2,000 compounds, 34% hits; AID 743280, 2014;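 active means mean inhibition across triplicates above the hit cutoff set in the earlier primary screen, cut at about 19% in these data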;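 further: 0% = enzyme with DMSO and 100% = DMSO wells lacking enzyme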
535nm interf: 535nm fluorescence optical interference, confirmation, artefact control for HGIII-sPLA2 inhibitor project, biochemical, QFRET; shares compounds with HGIII-sPLA2 inh; BODIPY FL product fluorescence interference; 2,000 compounds, 8.5% hits; inhibition, % at 12.2 µM;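 active means average inhibition above the solvent-only control mean plus 3 SD, cut at about 6% in these data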;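 further: 0% = DMSO with substrate plus product and 100% = DMSO with substrate alone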
BODIPY interf DR: 535nm fluorescence optical interference, dose response, artefact control for HGIII-sPLA2 inhibitor project, biochemical, QFRET. shares compounds with HGIII-sPLA2 inh. BODIPY FL product fluorescence interference, cell-free. IC50, µM. 240 tested, under 10 active;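 active means IC50 at or below 10 µM; inactive means IC50 above 10 µM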
* hit, by the source's call; i = inactive; / = not tested or not shown; ! = not active in a repeat. In the library only some 1.9% were active in any assay of this set; here they are far more common.

SMILES	PLCg1 inh	ARFGAP1 inh	HGIII-sPLA2 inh	PLC-beta3 inh	ASAP1 GAP inh	sPLA2 confirm	535nm interf	others
O=C(c1ccc(-c2cc(O)c3ncccc3c2)cc1)N1CCNCC1	-19	-8	23*	-16	-14	-11	-22
COc1ccc2c(c1)CN1CN(CC(C)C)S(=O)(=O)CC21 (stereo not given)	-11	/	8	-15	/	/	/
COC(=O)[C@]1(CNC(=O)c2cc(F)ccc2F)CC(=O)N(C)[C@@H]1c1ccccc1	1	/	3	4	/	/	/
C[C@H](O)[C@@H]1CN2CCc3ccc(N4CCOCC4)cc3[C@@H]2C[C@@H]1N(C)C(=O)c1cccc(Cl)c1	-13	/	1	-14	/	/	/
CCN(CC(=O)NCc1ccc(Cl)cc1)C(=O)c1oc2ccccc2c1C	3	19	-10	-11	-11	/	/
O=C(NC(=S)Nc1ccc2oc(=O)ccc2c1)c1cc2ccccc2o1	1	9	22*	-2	14	4	-2
O=C(NCc1ccco1)OC1CCC12CCC(c1ccccc1)CC2 (stereo not given)	1	/	-7	3	/	/	/
Cc1cccc2sc(NNC(=O)c3cc(-c4cccs4)nc4ccccc34)nc12	-125	12	50*	-130	2	49*	8.8*
O=c1cc(C(F)(F)C(F)F)oc2ccccc12	1	11	25*	0	1	-2	-6
COc1ccccc1NC(=O)CSc1ccc(-c2ccccn2)nn1	5	19	11	-1	12	/	/
COCCCNC(=O)c1ccc(Cn2c(=O)c3ccccc3n(CC(=O)NCCc3ccc(OC)c(OC)c3)c2=O)cc1	1	1	9	-6	-1	/	/
O=C(NNC(=S)Nc1ccccc1)NNC(=S)Nc1ccccc1	-3	4	34*	-4	-2	29*	0	BODIPY interf DR=>122
CC(C)c1ccc(NC(=O)Nc2nc(C(N)CCc3ccccc3)cs2)cc1 (stereo not given)	5	12	21*	6	3	17	-10
CCc1ccc(Nc2n[n+](-c3ccccc3)c(-c3c(Cl)cccc3Cl)s2)cc1	5	3	10	6	-9	/	/
COc1ccc(NC(=O)OCCN2CCCC23CCC(c2ccccc2)CC3)cc1 (stereo not given)	3	/	-10	4	/	/	/
CCN1C(=O)/C(=C2/C=Cc3ccccc3N2CC)SC1=S	-1	-3	21*	1	-4	43*	5	BODIPY interf DR=>122
CCCNC(=O)C1(C)CCCN(C(=O)Cc2ccc3ccccc3c2)C1 (stereo not given)	0	-12	1	1	-14	/	/
COc1ccc(NC(=S)NNC(=O)CNc2ccc(Cl)cc2)cc1	0	9	29*	-2	2	35*	7.4*
CC(C)(CCC(=S)N1CCOCC1)C1CCCCC1	5	-3	19*	-1	-6	18	-7
OC(c1ccccc1)c1ccccc1CN1CCCNC1=S (stereo not given)	2	-10	19*	0	3	10	-1
Cc1c[nH]c2cccc(-c3cc4ccccc4o3)c12	-440	/	-41	i	/	/	/
CC1CCCN(c2cccc3c2S(=O)(=O)N(Cc2cccc(F)c2)[C@@H](C)[C@H](c2ccccc2)O3)C1 (stereo not given in full)	-2	4	17	-3	-6	/	/
COc1ccc(-c2noc(C3CCCN(C(=O)NC4CCC(C)CC4)C3)n2)cc1 (stereo not given)	2	/	2	4	/	/	/
CCOC(=O)c1ccc2c(c1)C(=O)N(C1CCCCC1)C2=O	2	2	20*	2	2	3	-8
O=C(O)CCCNC(=O)C(c1ccccc1)c1ccccc1	1	1	21*!	2	4	-2	-6
SMILES	PLCg1 inh	ARFGAP1 inh	HGIII-sPLA2 inh	PLC-beta3 inh	ASAP1 GAP inh	sPLA2 confirm	535nm interf	others
O=C(NCCc1ccncc1)Nc1ccc(F)cc1	-2	11	20*	-7	3	4	-8
CN(C)CC(=O)N[C@H]1C[C@@H]2O[C@@H](CO)CC[C@@H]2O[C@@H]1CCc1ccc(C2=CCCCC2)cc1	-2	/	-19	3	/	/	/
Cc1ccccc1NC(=O)N(C)[C@H]1C[C@H]2c3[nH]c4c(-c5ccc6c(c5)OCO6)cccc4c3CCN2C[C@H]1[C@H](C)O	-9	/	0	-14	/	/	/
CC(CCC(=O)Nc1nncs1)C(=O)O (stereo not given)	3	0	20*	3	2	0	3
COc1ccc(C2C(C(=O)Nc3ccc(F)cc3F)CCC(=O)N2c2ccc(OC)cc2)cc1 (stereo not given)	-2	/	-6	4	/	/	/
COc1ccc(NC(=O)CSc2nnnn2-c2ccc(F)cc2)cc1	0	-8	-2	-6	-1	/	/
N=c1n(CCN2CCCCC2)c2ccccc2n1CC(O)c1ccco1 (stereo not given)	-4	8	21*	-9	7	-1	-21
NC(Cc1ccc(C(F)(F)F)cc1)c1csc(Nc2ccc(C(=O)NCCCO)cn2)n1 (stereo not given)	-50	10	0	-69	-13	/	/
COC(=O)[C@]12C[C@H](CC(=O)NCCCN3CCCC3=O)C(=O)N(Cc3cccc4ccccc34)C1=C[C@H](C(C)(C)C)O[C@@H]2C	-1	/	-7	0	/	/	/
Cc1ccc(/C=N/n2c(-c3ccco3)n[nH]c2=S)cc1	-1	2	22*	-9	-3	12	-1
NC(=S)N/N=C/c1c(O)ccc2ccccc12	-25	4	35*	-37	-7	21*	0
COC(=O)c1ccc(/C=N/NC(=O)c2ccc3nc[nH]c3c2)cc1	5	9	-1	-2	1	/	/
CCCCOc1ccc(CSC(=N)N)cc1Cl	7	10	54*	-8	2	32*	-26	BODIPY interf DR=>122
